NR2E3 ag-1: NR2E3 (human) agonism; GST-NR2E3/biotin-RetCOR TR-FRET, 1536-well; inhibition of corepressor binding, % at 4.78 µM; Q9Y5X4; actives 0.12% (n = 320,000); AID 2300;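 active = percent inhibition above the cutoff of mean plus 3 SD of all tested compounds, set per screening campaign, cut at about 20% in these data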;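 also: 0% = DMSO wells and 100% = biotin wells as full block of FRET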
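System: GST-tagged NR2E3 plus biotinylated RetCOR corepressor; Amount: 1.35 nM GST-tagged NR2E3 final; Dosing: single nominal compound dose of 4.8 µM; Schedule: 5 h incubation at 4 °C; Technique: TR-FRET with europium anti-GST and streptavidin-D2, 340 nm excitation; Controls: biotin wells as high control, 0.6% DMSO wells as low control.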
PG9 Ab binder: PG9 antibody binding by small molecule | actives 0.43% (n = 360,000) | TR-FRET gp120-PG9 antibody binding | inhibition, % at 6.7 µM; in the data active = inhibition above about 8.5%
NR2E3 ag-2: activates human NR2E3 receptor; inhibition of corepressor binding, % at 3.98 µM; CHO-S Gal4-NCOR/VP16-NR2E3 two-hybrid, luciferase; actives 0.35% (n = 360,000);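 active = inhibition above the mean of all tested compounds plus 3 SD, cut at about 70% in these data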;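 also: 0% = DMSO with NR2E3 transfected cells and 100% = cells lacking NR2E3 construct; higher means lower luciferase signal from less NR2E3 corepressor binding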
Rev-erbA mod: modulates human Rev-erb alpha binding to DNA. P20393. Rev-erbα–FITC-DNA binding, fluorescence polarization, 90 min. activity, % at 10 µM. actives 0.79% (n = 370,000). AID 1259318;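 active = activity above about 14%, limit read from the data; passing the limit was not always enough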;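 also: 0% = DMSO wells with 35 nM protein and 100% = DMSO wells with 750 nM protein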
Target sequence (P20393 whole entry, looked up): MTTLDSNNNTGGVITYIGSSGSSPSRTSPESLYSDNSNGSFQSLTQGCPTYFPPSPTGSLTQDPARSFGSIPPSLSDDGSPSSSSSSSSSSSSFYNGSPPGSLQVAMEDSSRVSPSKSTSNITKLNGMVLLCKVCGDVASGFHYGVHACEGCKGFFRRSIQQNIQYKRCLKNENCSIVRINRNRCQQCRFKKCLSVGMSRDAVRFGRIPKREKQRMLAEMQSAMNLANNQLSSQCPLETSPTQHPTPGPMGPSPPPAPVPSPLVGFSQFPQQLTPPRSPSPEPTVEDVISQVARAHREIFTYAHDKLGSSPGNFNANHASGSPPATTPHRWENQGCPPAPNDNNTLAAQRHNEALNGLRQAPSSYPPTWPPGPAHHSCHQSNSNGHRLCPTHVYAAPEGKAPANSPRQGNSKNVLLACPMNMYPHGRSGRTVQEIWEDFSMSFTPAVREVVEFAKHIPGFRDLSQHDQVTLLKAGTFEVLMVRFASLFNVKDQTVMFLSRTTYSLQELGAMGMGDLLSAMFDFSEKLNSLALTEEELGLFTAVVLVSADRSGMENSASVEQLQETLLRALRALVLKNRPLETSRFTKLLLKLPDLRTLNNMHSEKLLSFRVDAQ
Rev-erbA confirm: Rev-erb alpha (human) modulation, hit confirmation | shares compounds with Rev-erbA mod | Rev-erb alpha FITC-DNA binding, fluorescence polarization, 90 min | activation, % at 25 µM | actives 61% (n = 3,000);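 active = activation at or above a set limit, or at least 3 SD above the negative control mean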;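 also: 0% = 35 nM protein with DMSO and 100% = 750 nM protein high control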
RORg counter: RORgamma DNA-binding activity, dose-response counter-screen; purified RORgamma protein-FITC-DNA binding, fluorescence polarization; actives 8% (n = 910); IC50, µM; AID 1259320; shares compounds with Rev-erbA mod;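 active = Compounds whose fitted half-maximal concentration for disrupting protein-DNA binding is below 10 micromolar; the record names Rev-erb in its text, so the target is in doubt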
Starred values were filed as active, the others as inactive; i = inactive; / = no result shown. The list is not random: actives were taken first. Their share in the collection is about 1.4%.

SMILES	NR2E3 ag-1	PG9 Ab binder	NR2E3 ag-2	Rev-erbA mod	Rev-erbA confirm	others
Cc1ccc(-n2c(O)c(/C=N/c3ncc(Br)cc3Br)c(=O)[nH]c2=O)cc1	2.6	-1.2	-22.1	131.3*	143.5*	RORg counter=>40
O=c1[nH]c(=O)n(Cc2ccc(F)cc2)c(O)c1C=Nc1ccc(Cl)cc1	2.7	1.3	-5.1	125.0*	9.5
O=C(O)c1ccccc1-c1c2cc(Br)c(=O)cc-2oc2[c]([Hg])c(O)c(Br)cc12	/	/	/	117.8*	79.5*
CCOc1ccc2nc(N=Nc3c(O)[nH]c(=O)[nH]c3=O)sc2c1	-1.5	-6.8	-1.1	25.4*	15.9
CC(=O)Nc1cc(C(=O)N2CCC3(CC2)OCCO3)ccc1Sc1ccc(F)cc1	-0.8	0.1	-13.2	-0.1	/
CN1C(=O)C(=Cc2ccc(N3CCCCC3)o2)C(=O)N(C)C1=S	-3.8	-3.9	-51.4	40.4*	47.2*	RORg counter=>40
Cc1cc(C)cc(N2C(=O)/C(=C\c3ccc(N4CCN(C)CC4)o3)C(=O)NC2=S)c1	-0.5	-6.1	-4.3	17.1*	11.3
CCN(CC)c1ccc(C=C2C(=O)N(C)C(=S)N(C)C2=O)o1	-2.3	-3.2	-0.6	34.5*	15.2
CCOC(=O)C1CCCN(c2ccc([N+](=O)[O-])c3nonc23)C1 (stereo not given)	/	-0.7	8.4	57.5*	57.1*	RORg counter=2.47*
CN1C(=O)C(=Cc2ccc(SC3CCCCC3)o2)C(=O)N(C)C1=O	-1.8	-2.2	-33.6	-4.3	/
CC(C)CC(C)N (stereo not given)	1.5	-0.8	-10.5	18.9*	-2.6
C1=C(c2c[nH]c3ccccc23)CCN(Cc2ccccc2)C1	1.5	-1.0	-18.7	0.7	/
CCN(CC)c1ccc(/C=C2\C(=O)NC(=S)N(C)C2=O)o1	-4.3	-10.3	-115.4	57.0*	62.4*	RORg counter=>40
O=c1[nH]c(=O)n(-c2ccccc2)c(O)c1N=Nc1ccc(Br)cc1	-1.1	-1.3	4.2	1.8	/
Cc1ccc(/C=C2\C(=O)NC(=S)N(c3ccc(F)cc3)C2=O)o1	/	2.0	3.5	0.7	/
CCCCn1c(=O)c(C(=O)Nc2ccccc2C)c(O)c2ccccc21	2.7	/	-34.4	/	/
c1cncc(-c2ccc3n2Cc2cnnn2-c2ccccc2-3)c1	/	/	/	-0.2	/
C=C(C)c1cccc(C(C)(C)NC(=O)NC2CN3CCC2CC3)c1 (stereo not given)	-1.0	-0.4	-6.0	38.5*	45.9*
Cc1c(N=Nc2c(O)[nH]c(=S)[nH]c2=O)c(=O)n(-c2ccccc2)n1C	-4.4	-8.7	-13.5	1.3	/
COC1C(C)OC(OC2CC(C)(O)Cc3cc4c(c(O)c32)C(=O)c2c(O)cc3c(c2C4=O)OC2OC3(C)C(O)C(N(C)C)C2O)C(OC)C1(C)OC (stereo not given)	/	-5.7	-3.5	11.6	/
COc1cc2c(cc1OC)-c1c3c(cc4c1[C@@H](C2)N(C)CC4)OCO3	-1.1	-8.1	-54.6	15.4*	-3.4
O=C1NC(=S)N(c2ccccc2)C(=O)C1C(c1ccncc1)C1C(=O)NC(=S)N(c2ccccc2)C1=O (stereo not given)	0.0	1.0	17.1	9.1	/
O=C1NC(=O)C(=Cc2ccc(N3CCOCC3)o2)C(=O)N1	-6.5	-5.8	-10.2	29.7*	28.3*
Cc1c(C(=O)c2cccc3ccccc23)c2cccc3c2n1[C@H](CN1CCOCC1)CO3	5.0	-3.1	-35.4	26.8*	15.7*
Nc1c2c(nc3ccccc13)CCN(Cc1ccccc1)C2	-1.3	-0.8	-22.5	32.5*	33.8*	RORg counter=>40
SMILES	NR2E3 ag-1	PG9 Ab binder	NR2E3 ag-2	Rev-erbA mod	Rev-erbA confirm	others
C[N+]1(CC2COC(c3ccco3)O2)CCCCC1 (stereo not given)	2.2	0.3	16.9	6.7	/
CCOC(=O)c1sc(N=Nc2c(O)[nH]c(=O)[nH]c2=O)c(C(=O)OCC)c1C	3.4	/	/	/	/
CCN(CC)c1ccc(/C=C2\C(=O)NC(=S)N(c3ccc(OC)cc3OC)C2=O)o1	-2.6	/	-18.5	/	/
FC(F)(F)c1ccccc1CNCCc1c[nH]c2ccccc12	1.7	-0.7	-9.6	3.7	/
CC(C)CCn1c(=O)c(C(=O)Nc2ccccc2S(N)(=O)=O)c(O)c2ccccc21	-1.4	7.9	-31.3	28.5*	21.0*
CCOc1ccc(N=Cc2c(O)n(Cc3ccccc3)c(=S)[nH]c2=O)cc1	1.1	1.5	11.8	41.2*	9.6
CCOc1ccc2nc(N=Nc3c(O)[nH]c(=S)[nH]c3=O)sc2c1	-1.4	-5.1	-30.9	24.6*	36.2*	RORg counter=i
Fc1ccccc1CNCCc1ccc2c(c1)OCO2	1.4	-2.3	3.5	-1.1	/
O=C(CN1CCOCC1)c1cccc2ccccc12	1.8	-0.5	-2.9	6.6	/
COc1ccc(OCC#CCN2CCNCC2)cc1	0.0	3.2	-7.8	6.2	/
O=[N+]([O-])c1ccc(N2CCCC2)c2ccncc12	-1.4	-6.5	-5.8	35.8*	35.4*	RORg counter=>40
COP(=O)(NC(=O)C(Cl)(Cl)Cl)OC	-1.0	1.6	-22.5	-2.4	/
O=[N+]([O-])c1ccc(NC2CCCC2)c2ccncc12	2.3	/	8.0	/	/
O=C(Nc1ccccc1)N1Cc2cc(Br)ccc2-n2nncc2C1	/	-1.3	/	-2.5	/

From PubChem BioAssay
